Assay results gathered from unrelated publications.
Lines come from different studies, so protocols differ.
Target: Dual specificity tyrosine-phosphorylation-regulated kinase 1B (DYRK1B, Homo sapiens, UniProt Q9Y463)
Technique: competition with immobilised ligand

| SMILES | effect on | tested at | remaining binding [%] |
| --- | --- | --- | --- |
| Cc1cc(-n2nc(Cc3cc(F)cc(C(F)(F)F)c3)nc2C)ccc1C(N)=O | cell-free assay | 1 µM | 100 |
| O=C(c1ccc(Nc2ncc(Cl)c(-c3ccc(Cl)s3)n2)cc1)N1CCC(N2CCCC2)CC1 | binding | 1 µM | 33 |
| COc1ccc2c(c1)O[C@@H](c1ccc(OC)c(OC)c1)C[C@H]2NC(=O)C1(c2ccc3c(c2)OC(F)(F)O3)CC1 | cell-free assay | 1 µM | 100 |
| O=C(NCCCN1CCOCC1)c1ccc(Nc2nccc(-c3cc4ccccc4s3)n2)cc1 | binding | 1 µM | 92 |
| Nc1ncc2c(n1)-c1c([nH]c3ccc(C#CC4CC4)cc13)CCCC2 | binding | 1 µM | 77 |
| CN(CCCC(F)(F)F)c1nccc(-c2cnn3ncccc23)n1 | binding | 1 µM | 39 |
| Cc1c[nH]c2nccc(Oc3c(F)cc(Nc4cc(Cl)nc(N)n4)cc3F)c12 | cell-free assay | 0.1 µM | 100 |
| C=CC(=O)N1CCC(C(=O)NCC(=O)N2CCN(c3nc(-c4cnc(N)nc4C(F)F)nc(N4CCOCC4)n3)CC2)CC1 | binding | 1 µM | 98 |
| O=C(Nc1c[nH]nc1C(=O)NC1CCNCC1)c1cc(F)cc(F)c1 | binding | 1 µM | 100 |
| CCN1CCN(Cc2ccc(C(=O)Nc3ccc(C)c(Oc4ccc5c(c4)CC(=O)N5)c3)cc2C(F)(F)F)CC1 | binding | 1 µM | 95 |
| COc1cnc(Nc2cccc(S(N)(=O)=O)c2)nc1N1CCN(c2ccccc2)C(=O)C1 | binding | 1 µM | 91 |
| O=C(c1ccc(Nc2ncc(Cl)c(-c3cc4ccccc4s3)n2)cc1)N1CCC(N2CCCC2)CC1 | binding | 1 µM | 18 |
| N#Cc1ccccc1CSc1nnc2c(n1)[nH]c1ccccc12 | binding | 10 µM | 74 |
| O=C(N[C@H]1CCCCC/C=C\C2C[C@@]2(C(=O)O)NC(=O)[C@@H]2C[C@@H](Oc3ccncc3)CN2C1=O)OC1CCCC1 (stereo partly drawn) | cell-free assay | 1 µM | 46 |
| COC(=O)Nc1nc2ccc(C(=O)c3ccccc3)cc2[nH]1 | cell-free assay | 10 µM | 5.6 |
